ChEMBL document CHEMBL5325390, “1,2,4-Triazole-3-thione analogues with an arylakyl group at position 4 as metallo-β-lactamase inhibitors” (Bioorg Med Chem, 2022)

Legend:
[1] = Binding affinity to VIM-4 (unknown origin) expressed in Escherichia coli BL21(DE3) assessed as inhibition constant by measuring rate of substrate hydrolysis by UV-Vis spectrophotometric analysis
Summary of the method: (§1)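 Purified MBL (1–70 nM) with 150 µM imipenem or meropenem as reporter substrate, 50 mM HEPES pH 7.5, 30 °C. Hydrolysis followed by absorbance at 300 nm without and with inhibitor (0.5 µM–1 mM). Ki from the slope of v0/vi vs [I] under a competitive model, or from Dixon plots varying inhibitor and substrate. […] Triplicate, mean ± SD.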

Klebsiella pneumoniae [2] = assay: Antimicrobial synergistic activity against blaVIM-4-producing multidrug-resistant Klebsiella pneumoniae VA416/02 clinical isolate assessed as meropenem MIC at 32 ug/ml by CLSI based broth microdilution method (reference value: 16 ug/ml); type: functional; settings: dose 32 µg/ml
Klebsiella pneumoniae [3] = assay: Antimicrobial synergistic activity against blaVIM-1-producing multidrug-resistant Klebsiella pneumoniae 7023 clinical isolate assessed as meropenem MIC at 32 ug/ml by CLSI based broth microdilution method (reference value: 16 ug/ml); type: functional; settings: dose 32 µg/ml
Beta-lactamase VIM-1 = Beta-lactamase VIM-1 (Bacteria, UniProt Q8GDC1); assay: Binding affinity to VIM-1 (unknown origin) expressed in Escherichia coli BL21(DE3) assessed as inhibition constant by measuring rate of substrate hydrolysis by UV-Vis spectrophotometric analysis; summary of the method: as §1
[4] = target: Metallo-beta-lactamase type 2 (Bacteria) (UniProt C7C422); assay: Inhibition of NDM1 (unknown origin) expressed in Escherichia coli BL21(DE3) assessed as substrate hydrolysis at 100 uM by UV-Vis spectrophotometric analysis relative to control
Chain of Metallo-beta-lactamase type 2 (Bacteria) (C7C422 whole entry): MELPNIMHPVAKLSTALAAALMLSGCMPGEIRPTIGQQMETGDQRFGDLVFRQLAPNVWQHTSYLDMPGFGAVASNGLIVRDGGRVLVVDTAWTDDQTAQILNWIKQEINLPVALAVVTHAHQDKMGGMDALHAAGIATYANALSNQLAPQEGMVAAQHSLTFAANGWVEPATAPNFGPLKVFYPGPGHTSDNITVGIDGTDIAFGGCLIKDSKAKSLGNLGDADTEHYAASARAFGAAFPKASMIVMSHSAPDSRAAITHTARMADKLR
Summary of the method: (§2)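 Single-point screen at 100 or 200 µM inhibitor against purified MBL (1–70 nM) with 150 µM imipenem or meropenem reporter substrate, 50 mM HEPES pH 7.5, 30 °C. Initial hydrolysis rate read by absorbance at 300 nm and compared with the uninhibited reaction. Triplicate.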

[5] = Binding affinity to VIM-2 (unknown origin) expressed in Escherichia coli BL21(DE3) assessed as inhibition constant by measuring rate of substrate hydrolysis by UV-Vis spectrophotometric analysis; summary of the method: as §1
Escherichia coli = assay: Synergistic antimicrobial activity against blaNDM-1-producing multidrug-resistant Escherichia coli SI-004M clinical isolate assessed as meropenem MIC at 32 ug/ml by CLSI based microdilution method (reference value: 64 ug/ml); type: functional; settings: dose 32 µg/ml
[6] = system: metallo-β-lactamase IMP-1 (Pseudomonas aeruginosa); assay: Inhibition of IMP1 (unknown origin) expressed in Escherichia coli BL21(DE3) assessed as substrate hydrolysis at 100 uM by UV-Vis spectrophotometric analysis relative to control
[7] = system: metallo-β-lactamase VIM-4 (Pseudomonas aeruginosa); assay: Inhibition of VIM-4 (unknown origin) expressed in Escherichia coli BL21(DE3) assessed as substrate hydrolysis at 100 uM by UV-Vis spectrophotometric analysis relative to control
[8] = target: Metallo-beta-lactamase type 2 (Bacteria) (UniProt C7C422); assay: Inhibition of NDM1 (unknown origin) expressed in Escherichia coli BL21(DE3) assessed as substrate hydrolysis at 200 uM by UV-Vis spectrophotometric analysis relative to control; summary of the method: as §2
[9] = system: metallo-β-lactamase VIM-2 (Pseudomonas aeruginosa); assay: Inhibition of VIM-2 (unknown origin) expressed in Escherichia coli BL21(DE3) assessed as substrate hydrolysis at 200 uM by UV-Vis spectrophotometric analysis relative to control
[10] = system: metallo-β-lactamase VIM-2 (Pseudomonas aeruginosa); assay: Inhibition of VIM-2 (unknown origin) expressed in Escherichia coli BL21(DE3) assessed as substrate hydrolysis at 100 uM by UV-Vis spectrophotometric analysis relative to control
[11] = system: metallo-β-lactamase IMP-1 (Pseudomonas aeruginosa); assay: Inhibition of IMP1 (unknown origin) expressed in Escherichia coli BL21(DE3) assessed as substrate hydrolysis at 200 uM by UV-Vis spectrophotometric analysis relative to control
[12] = system: metallo-β-lactamase VIM-4 (Pseudomonas aeruginosa); assay: Inhibition of VIM-4 (unknown origin) expressed in Escherichia coli BL21(DE3) assessed as substrate hydrolysis at 200 uM by UV-Vis spectrophotometric analysis relative to control
[13] = Binding affinity to IMP1 (unknown origin) expressed in Escherichia coli BL21(DE3) assessed as inhibition constant by measuring rate of substrate hydrolysis by UV-Vis spectrophotometric analysis; summary of the method: as §1
[14] = target: Metallo-beta-lactamase type 2 (Bacteria, UniProt C7C422); assay: Binding affinity to NDM1 (unknown origin) expressed in Escherichia coli BL21(DE3) assessed as inhibition constant by measuring rate of substrate hydrolysis by UV-Vis spectrophotometric analysis; settings: read-out: Ki; summary of the method: as §1
Chain of Metallo-beta-lactamase type 2 (C7C422 whole entry): as above

## Oc1ccc(CCn2c(-c3cc(-c4ccccc4)ccc3O)n[nH]c2=S)c(O)c1
[1]
  Ki: 0.85 µM
Klebsiella pneumoniae [2]
  MIC: 2 µg/mL
Klebsiella pneumoniae [3]
  MIC: 1 µg/mL
Beta-lactamase VIM-1
  Ki: 0.76 µM
[4]
  inhibition: 38%
[5]
  Ki: 1.9 µM
Escherichia coli
  MIC: 64 µg/mL
[6]
  inhibition: 44%

## S=c1[nH]nc(-c2ccc3ccccc3c2)n1[C@@H]1C[C@H]1c1ccccc1
[7]
  inhibition: 35%
[8]
  inhibition: < 50%
[4]
  inhibition: < 30%
[9]
  inhibition: < 50%
[6]
  inhibition: < 30%
[10]
  inhibition: < 30%
[11]
  inhibition: < 50%

## O=C1OC(Cn2c(-c3ccccc3)n[nH]c2=S)c2ccccc21 (stereo not given)
[1]
  Ki: 7.8 µM
Klebsiella pneumoniae [2]
  MIC: 2 µg/mL
Klebsiella pneumoniae [3]
  MIC: 2 µg/mL
Beta-lactamase VIM-1
  Ki: 0.75 µM
[4]
  inhibition: 51%
Escherichia coli
  MIC: 64 µg/mL
[9]
  inhibition: < 50%
[6]
  inhibition: < 30%
[10]
  inhibition: < 30%
[11]
  inhibition: < 50%

## O=C1OC(Cn2c(-c3cccc(-c4ccccc4)c3)n[nH]c2=S)c2ccccc21 (stereo not given)
[8]
  inhibition: < 50%
[4]
  inhibition: < 30%
[9]
  inhibition: < 50%
[6]
  inhibition: < 30%
[10]
  inhibition: < 30%
[11]
  inhibition: < 50%

## Cc1ccccc1-c1n[nH]c(=S)n1CCc1ccc(O)cc1
[1]
  Ki: 1.6 µM
[8]
  inhibition: < 50%
[4]
  inhibition: < 30%
[6]
  inhibition: 56%

## O=C(NCc1ccccc1)c1ccccc1CCn1c(-c2ccccc2)n[nH]c1=S
[7]
  inhibition: < 30%
[4]
  inhibition: 45%
[9]
  inhibition: < 50%
[6]
  inhibition: 45%
[12]
  inhibition: < 50%
[10]
  inhibition: < 30%

## S=c1[nH]nc(-c2ccccc2)n1CCc1ccccc1
[1]
  Ki: 2.1 µM
Klebsiella pneumoniae [2]
  MIC: 2 µg/mL
Klebsiella pneumoniae [3]
  MIC: 2 µg/mL
Beta-lactamase VIM-1
  Ki: 3.2 µM
[8]
  inhibition: < 50%
[4]
  inhibition: < 30%
Escherichia coli
  MIC: 64 µg/mL
[9]
  inhibition: < 50%
[6]
  inhibition: < 30%
[10]
  inhibition: < 30%
[11]
  inhibition: < 50%

## FC(F)(F)c1ccc(CCn2c(-c3ccccc3)n[nH]c2=S)cc1
[8]
  inhibition: < 50%
[4]
  inhibition: < 30%
[9]
  inhibition: < 50%
[6]
  inhibition: < 30%
[10]
  inhibition: < 30%
[11]
  inhibition: < 50%

## Cc1ccccc1CCn1c(-c2ccccc2)n[nH]c1=S
[8]
  inhibition: < 50%
[4]
  inhibition: < 30%
[9]
  inhibition: < 50%
[6]
  inhibition: < 30%
[10]
  inhibition: < 30%
[11]
  inhibition: < 50%

## Cc1ccccc1-c1n[nH]c(=S)n1CCc1ccccc1
[1]
  Ki: 2.4 µM
Klebsiella pneumoniae [2]
  MIC: 4 µg/mL
Klebsiella pneumoniae [3]
  MIC: 4 µg/mL
Beta-lactamase VIM-1
  Ki: 3.3 µM
[8]
  inhibition: < 50%
[4]
  inhibition: < 30%
[13]; read-out: Ki(app)
  Ki: 14 µM
[5]
  Ki: 9.4 µM

## Sc1nnc(-c2ccccc2)n1-c1ccccc1
Beta-lactamase VIM-1
  Ki: 3.2 µM
[4]
  inhibition: < 30%
[5]
  Ki: 16 µM

## S=c1[nH]nc(-c2cc(Cl)cc(Cl)c2)n1/N=C/c1ccc(OCc2ccccc2)cc1
[1]
  Ki: 0.6 µM
[13]; read-out: Ki
  Ki: 0.1 µM
[10]
  inhibition: < 30%

## S=c1[nH]nc(-c2ccc3ccccc3c2)n1CCc1ccccc1
[7]
  inhibition: < 30%
Beta-lactamase VIM-1
  Ki: 3.7 µM
[8]
  inhibition: < 50%
[4]
  inhibition: < 30%
[9]
  inhibition: < 50%
[6]
  inhibition: < 30%
[12]
  inhibition: < 50%
[10]
  inhibition: < 30%
[11]
  inhibition: < 50%

## COc1ccc(O)c(-c2n[nH]c(=S)n2CCc2ccc(OCc3ccccc3)cc2)c1
[1]
  Ki: 0.54 µM
Beta-lactamase VIM-1
  Ki: 11.1 µM
[8]
  inhibition: < 50%
[4]
  inhibition: < 30%
[9]
  inhibition: < 50%
[6]
  inhibition: 35%
[10]
  inhibition: < 30%

## Oc1ccc(CCn2c(-c3ccccc3-c3ccccc3)n[nH]c2=S)c(O)c1
[1]
  Ki: 60 µM
Beta-lactamase VIM-1
  Ki: 27 µM
[6]
  inhibition: < 30%
[14]
  Ki: 15.2 µM
[10]
  inhibition: 35%
[11]
  inhibition: < 50%
